Data set [1] is described as follows: Binding affinity to P-gp at 5 uM after 30 mins by spectrophotometry. An outline of the steps: (§1)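 P-gp vesicles from DC-3F/ADX MDR cells; basal MgATP hydrolysis measured by PK/LDH-coupled NADH oxidation (PEP, NADH), with non-specific ATPase inhibitor; vesicles 5 min at 37 °C, compound added (final 0.05, 0.5, 5 µM) 5 min, MgATP then 20 min at 37 °C; A340 read twice 20 min apart; triplicate; verapamil, vinblastine, progesterone references.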

Data set [2] in a line: Binding affinity to P-gp at 0.5 uM after 30 mins by spectrophotometry. An outline of the steps:
as §1

Data set [3] can be described thus: Binding affinity to P-gp at 0.05 uM after 30 mins by spectrophotometry. A digest of the protocol: as §1
Data set [4] is described as follows: Binding affinity to P-gp assessed as increase in basal protein activity at 5 uM after 30 mins by spectrophotometry. An outline of the steps:
as §1

The nature of data set [5]: Binding affinity to P-gp assessed as increase in basal protein activity at 0.5 uM after 30 mins by spectrophotometry. An outline of the steps:
as §1

Data set [6] is described as follows: Binding affinity to P-gp assessed as increase in basal protein activity at 0.05 uM after 30 mins by spectrophotometry. A digest of the protocol:
as §1

For data set [7], the system named is ATP. Nature of the data set: Binding affinity to ATP at 50 uM in HEPES buffer of pH 7.2 by spectrophotometry. An outline of the steps: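 UV-vis titration: compound held constant at 50 µM in HEPES pH 7.2, titrated with NaATP (from 10^-2 M stock) over 0–3 equiv; absorbance change followed; binding constant from Benesi–Hildebrand plot.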
Data set [8] is described as follows: Binding affinity to Mg2+ at 100 uM in HEPES buffer of pH 7.2 by spectrophotometry. An outline of the steps:
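Compound at 10^-4 M in 10^-2 M HEPES pH 7.2 titrated with Mg²⁺ (0–0.5 × 10^-4 M); absorbance changes at 270–310, 390–415 and 320–340 nm monitored; binding constant by Benesi–Hildebrand equation.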

In data set [9] the test system is Candida albicans. The data set is described as follows: Antifungal activity at Candida albicans CAI4 after 48 hrs by ELISA. The data set is classed as functional. The following applies: CAI4, 48 h. A digest of the protocol: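 Broth microdilution; CAI4 streaked on YEPD, 30 °C 24 h; compounds serially diluted twofold in YEPD, solvent diluted alongside; growth control column; 30 °C 48 h; OD600 on plate reader; MIC80 = concentration giving 80% growth inhibition vs no-compound growth.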
For orientation: In an ELISA, binding on a coated surface is turned into a signal by an enzyme label.

The nature of data set [10]: Partition coefficient, log P of the compound. The class given is physicochemical. Conditions: octanol/water.

Structures are written as SMILES. Converted amounts (≈) assume the structure as drawn. The source made the active and inactive calls. No cut-off for these calls is given here.

We go through 13 compounds from ChEMBL document CHEMBL1166014, “Targeting efflux pumps-In vitro investigations with acridone derivatives and identification of a lead molecule for MDR modulation” (Bioorg Med Chem, 2010).

Consider `CC(=O)[C@H]1CC[C@H]2[C@@H]3CCC4=CC(=O)CC[C@]4(C)[C@H]3CC[C@]12C`, for which the RBA in data set [1] was 1.42; in data set [2] it was 1.11; in data set [3], 1.

Turning to `CC(C)N(CC(O)Cn1c2ccccc2c(=O)c2cccc(C(=O)O)c21)C(C)C` (stereo not given), the RBA in data set [1] was found to be 2.05; in [2], 1.6; in data set [3] it was 1.53. Moreover, the Activity came out at 105% in data set [4], 60% in data set [5] and 53% in data set [6]. Besides, the Ka entry in [7] is “inactive”. The Ka in [8] was determined as 2 ×10⁵ /M.

In general, MIC80 refers to an inhibitory concentration at the 80% level, which refers to growth in some studies and to a panel of isolates in others. A higher MIC80 goes with weaker potency. Take `O=c1c2ccccc2n(CC(O)CN2CCCCC2)c2c(Cl)cccc12` (stereo not given): the Ka in data set [7] amounted to 5 ×10⁵ /M; in data set [8], 1.48 ×10⁵ /M. The compound further had an MIC80 in data set [9] of more than 3000 µg/mL.

For the compound `COc1ccc(CCN(C)CCCC(C#N)(c2ccc(OC)c(OC)c2)C(C)C)cc1OC` (stereo not given), the RBA was determined as 2.8 in data set [1], 2.01 in data set [2] and 1.11 in data set [3].

As for `O=c1c2ccccc2n(CC(O)CN2CCCC2)c2c(Cl)cccc12` (stereo not given), the results for the Ka in data set [7] and in data set [8] were 6.57 ×10⁵ /M and 0.95 ×10⁵ /M, respectively. Besides, the MIC80 in data set [9] is more than 3000 µg/mL.

For the compound `O=C(O)c1cccc2c(=O)c3ccccc3n(CC(O)CN3CCCCC3)c12` (stereo not given), the RBA in data set [1] worked out at 2.44; in data set [2], 1.66; in data set [3], 1.57. For the same compound, the Activity in data set [4] came out at 144%; in data set [5] it was 66%; in data set [6], 57%. The Ka result in data set [7] is “inactive”. Also, the Ka in data set [8] came to 19.7 ×10⁵ /M.

Turning to `CCN(CC)CC(O)Cn1c2ccccc2c(=O)c2cccc(Cl)c21` (stereo not given), the Ka in data set [7] came to 7.9 ×10⁵ /M; in data set [8], 0.39 ×10⁵ /M. In data set [9], the MIC80 was determined as 1500 µg/mL (≈ 4.18 mM).

As for `O=c1c2ccccc2n(CC(O)CN2CCOCC2)c2c(Cl)cccc12` (stereo not given), the results for the Ka in [7] and in data set [8] were 4.08 ×10⁵ /M and 17.1 ×10⁵ /M, respectively. Besides, the MIC80 in [9] is more than 3000 µg/mL.

As a reminder, the logP is the decadic logarithm of the partition coefficient of the neutral form, usually between octanol and water. For the compound `O=C(O)c1cccc2c(=O)c3ccccc3n(CC(O)CN3CCOCC3)c12` (stereo not given), the RBA was determined as 2.66 in data set [1], 2 in [2] and 1.63 in [3]. The values for the Activity in [4], in data set [5] and in data set [6] were 166%, 100% and 63%, respectively. In addition, in data set [7], the Ka entry was “inactive”. In data set [8], the Ka was 3.82 ×10⁵ /M. This compound yielded a logP in data set [10] of 0.6.

Turning to `O=c1c2ccccc2n(CC(O)CN2CCC(N3CCCCC3)CC2)c2c(Cl)cccc12` (stereo not given), the Ka in data set [7] is 11 ×10⁵ /M; in data set [8], 18.6 ×10⁵ /M. In data set [9], this compound displayed an MIC80 of more than 3000 µg/mL.

With `CCN(CC)CC(O)Cn1c2ccccc2c(=O)c2cccc(C(=O)O)c21` (stereo not given), the figures for the RBA in data set [1], in [2] and in [3] were 2.12, 1.7 and 1.65, respectively. Besides, the Activity in data set [4] is 112%; in [5], 70%; in [6], 65%. The Ka result in data set [7] was “inactive”. This compound also returned a Ka in [8] of 7.74 ×10⁵ /M.

As to `CC[C@]1(O)C[C@@H]2CN(CCc3c([nH]c4ccccc34)[C@@](C(=O)OC)(c3cc4c(cc3OC)N(C)[C@H]3[C@@](O)(C(=O)OC)[C@H](OC(C)=O)[C@]5(CC)C=CCN6CC[C@]43[C@@H]65)C2)C1`, the values for the RBA in data set [1], in data set [2] and in data set [3] were 1.21, 1.37 and 0.98, respectively.

For the compound `CC(C)N(CC(O)Cn1c2ccccc2c(=O)c2cccc(Cl)c21)C(C)C` (stereo not given), the Ka in [7] was 1.42 ×10⁵ /M; in [8], 2.2 ×10⁵ /M. The compound further came in with an MIC80 in [9] of more than 3000 µg/mL.
